Results: ChEMBL document CHEMBL1255424, “Antistaphylococcal activity of ACHN-490 tested alone and in combination with other agents by time-kill assay” (2010)

Experiments:
Format in all cases: functional
Staphylococcus aureus [1] = assay: Antibacterial activity against vancomycin-intermediate Staphylococcus aureus isolate 1008 after 24 hrs by modified broth macrodilution method; conditions: isolate 1008, 24 h
In short: (§1)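 MIC read after 24 h incubation by modified broth macrodilution, validated per CLSI recommendations, against recent clinical MRSA isolates (hospital- and community-acquired, hVISA, VISA, VRSA). Daptomycin tests ran in Mueller-Hinton broth with added calcium.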

Staphylococcus aureus [2] = assay: Antibacterial activity against vancomycin-intermediate Staphylococcus aureus isolate 1009 after 24 hrs by modified broth macrodilution method; conditions: isolate 1009, 24 h; in short: as §1
Staphylococcus aureus [3] = assay: Antibacterial activity against hospital-acquired methicillin-resistant Staphylococcus aureus isolate 1806 after 24 hrs by modified broth macrodilution method; conditions: isolate 1806, 24 h; in short: as §1
Staphylococcus aureus [4] = assay: Antibacterial activity against vancomycin-resistant Staphylococcus aureus isolate 1264 after 24 hrs by modified broth macrodilution method; conditions: isolate 1264, 24 h; in short: as §1
Staphylococcus aureus [5] = assay: Antibacterial activity against community-acquired methicillin-resistant panton-valentine leukocidin-positive Staphylococcus aureus isolate 593 after 24 hrs by modified broth macrodilution method; conditions: isolate 593, 24 h; in short: as §1
Staphylococcus aureus [6] = assay: Antibacterial activity against vancomycin-intermediate Staphylococcus aureus isolate 1004 after 24 hrs by modified broth macrodilution method; conditions: isolate 1004, 24 h; in short: as §1
Staphylococcus aureus [7] = assay: Antibacterial activity against community-acquired methicillin-resistant panton-valentine leukocidin-positive Staphylococcus aureus isolate 1468 after 24 hrs by modified broth macrodilution method; conditions: isolate 1468, 24 h; in short: as §1
Staphylococcus aureus [8] = assay: Antibacterial activity against vancomycin-intermediate Staphylococcus aureus isolate 1006 after 24 hrs by modified broth macrodilution method; conditions: isolate 1006, 24 h; in short: as §1
Staphylococcus aureus [9] = assay: Antibacterial activity against hospital-acquired methicillin-resistant Staphylococcus aureus isolate 1766 after 24 hrs by modified broth macrodilution method; conditions: isolate 1766, 24 h; in short: as §1
Staphylococcus aureus [10] = assay: Antibacterial activity against community-acquired methicillin-resistant panton-valentine leukocidin-positive Staphylococcus aureus isolate 1471 after 24 hrs by modified broth macrodilution method; conditions: isolate 1471, 24 h; in short: as §1
Staphylococcus aureus [11] = assay: Antibacterial activity against vancomycin-intermediate Staphylococcus aureus isolate 1010 after 24 hrs by modified broth macrodilution method; conditions: isolate 1010, 24 h; in short: as §1
Staphylococcus aureus [12] = assay: Antibacterial activity against vancomycin-intermediate Staphylococcus aureus isolate 1017 after 24 hrs by modified broth macrodilution method; conditions: isolate 1017, 24 h; in short: as §1
Staphylococcus aureus [13] = assay: Antibacterial activity against vancomycin-intermediate Staphylococcus aureus isolate 1015 after 24 hrs by modified broth macrodilution method; conditions: isolate 1015, 24 h; in short: as §1
Staphylococcus aureus [14] = assay: Antibacterial activity against vancomycin-intermediate Staphylococcus aureus isolate 1016 after 24 hrs by modified broth macrodilution method; conditions: isolate 1016, 24 h; in short: as §1
Staphylococcus aureus [15] = assay: Antibacterial activity against hospital-acquired methicillin-resistant Staphylococcus aureus isolate 1851 after 24 hrs by modified broth macrodilution method; conditions: isolate 1851, 24 h; in short: as §1
Staphylococcus aureus [16] = assay: Antibacterial activity against vancomycin-intermediate Staphylococcus aureus isolate 1012 after 24 hrs by modified broth macrodilution method; conditions: isolate 1012, 24 h; in short: as §1
Staphylococcus aureus [17] = assay: Antibacterial activity against vancomycin-resistant Staphylococcus aureus after 24 hrs by modified broth macrodilution method; in short: as §1
Staphylococcus aureus [18] = assay: Antibacterial activity against community-acquired methicillin-resistant panton-valentine leukocidin-positive Staphylococcus aureus isolate 950 after 24 hrs by modified broth macrodilution method; conditions: isolate 950, 24 h; in short: as §1
Staphylococcus aureus [19] = assay: Antibacterial activity against vancomycin-intermediate Staphylococcus aureus after 24 hrs by modified broth macrodilution method; in short: as §1
Staphylococcus aureus [20] = assay: Antibacterial activity against community-acquired methicillin-resistant panton-valentine leukocidin-positive Staphylococcus aureus isolate 693 after 24 hrs by modified broth macrodilution method; conditions: isolate 693, 24 h; in short: as §1
Staphylococcus aureus [21] = assay: Antibacterial activity against vancomycin-intermediate Staphylococcus aureus isolate 1287 after 24 hrs by modified broth macrodilution method; conditions: isolate 1287, 24 h; in short: as §1
Staphylococcus aureus [22] = assay: Antibacterial activity against vancomycin-intermediate Staphylococcus aureus isolate 1013 after 24 hrs by modified broth macrodilution method; conditions: isolate 1013, 24 h; in short: as §1
Staphylococcus aureus [23] = assay: Antibacterial activity against vancomycin-intermediate Staphylococcus aureus isolate 1003 after 24 hrs by modified broth macrodilution method; conditions: isolate 1003, 24 h; in short: as §1
Staphylococcus aureus [24] = assay: Antibacterial activity against vancomycin-resistant Staphylococcus aureus isolate 509 after 24 hrs by modified broth macrodilution method; conditions: isolate 509, 24 h; in short: as §1
Staphylococcus aureus [25] = assay: Antibacterial activity against vancomycin-hetero-intermediate Staphylococcus aureus isolate 618 after 24 hrs by modified broth macrodilution method; conditions: isolate 618, 24 h; in short: as §1
Staphylococcus aureus [26] = assay: Antibacterial activity against vancomycin-hetero-intermediate Staphylococcus aureus after 24 hrs by modified broth macrodilution method; in short: as §1

Measured: MIC

CCCCCCCCCC(=O)N[C@@H](Cc1c[nH]c2ccccc12)C(=O)N[C@H](CC(N)=O)C(=O)N[C@@H](CC(=O)O)C(=O)N[C@@H]1C(=O)NCC(=O)N[C@@H](CCCN)C(=O)N[C@@H](CC(=O)O)C(=O)N[C@H](C)C(=O)N[C@@H](CC(=O)O)C(=O)NCC(=O)N[C@H](CO)C(=O)N[C@@H]([C@H](C)CC(=O)O)C(=O)N[C@@H](CC(=O)c2ccccc2N)C(=O)O[C@@H]1C
0.25 µg/mL: Staphylococcus aureus [4] | Staphylococcus aureus [17] | Staphylococcus aureus [18]
1 µg/mL: Staphylococcus aureus [7] | Staphylococcus aureus [9] | Staphylococcus aureus [11] | Staphylococcus aureus [12] | Staphylococcus aureus [13] | Staphylococcus aureus [16] | Staphylococcus aureus [25]
2 µg/mL: Staphylococcus aureus [1] | Staphylococcus aureus [2] | Staphylococcus aureus [8] | Staphylococcus aureus [14] | Staphylococcus aureus [21] | Staphylococcus aureus [22] | Staphylococcus aureus [23]
0.5 µg/mL: all other assays above
